Data on 23 compounds can be found in ChEMBL document CHEMBL3751721, “Development of acridine derivatives as selective Mycobacterium tuberculosis DNA gyrase inhibitors” (Bioorg Med Chem, 2016).

Data set [1] has as its target DNA gyrase subunit A/DNA gyrase subunit B (Mycobacterium tuberculosis (strain ATCC 25618 / H37Rv), UniProt P9WG45+P9WG47). Put plainly: Inhibition of Mycobacterium tuberculosis DNA gyrase assessed as inhibition of DNA supercoiling after 30 mins by electrophoresis.
Data set [2] has as its system Mycobacterium tuberculosis. Put plainly: Antimicrobial activity against Mycobacterium tuberculosis H37Rv ATCC 27294 after 28 days by alamar blue assay. The format is functional. The settings on record: H37Rv ATCC 27294, 672 h. (In general: Alamar Blue is a resazurin reagent that responds to reducing activity.)
Data set [3] can be described thus: Cytotoxicity against mouse RAW264.7 cells assessed as inhibition of cell growth at 50 uM after 72 hrs by MTT assay. The format is cell-based. In outline: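 RAW 264.7 mouse macrophages exposed to compound at 50 µM for 72 h. Viability read by MTT conversion to formazan, reported as percent inhibition.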
On the technique in general: Tetrazolium dyes change colour on reduction, which living cells bring about.

The target in data set [4] is DNA gyrase (Pseudomonas aeruginosa) (UniProt P48372+Q9I7C2). The data set can be described thus: Inhibition of Pseudomonas aeruginosa DNA gyrase assessed as inhibition of DNA supercoiling. The format is protein-complex assay.
In data set [5] the target is DNA gyrase subunit B (Mycobacterium smegmatis) (UniProt P0C559). Put plainly: Inhibition of Mycobacterium smegmatis GyrB by ATPase assay. The settings on record: Mycolicibacterium smegmatis.
Chain of DNA gyrase subunit B (Mycobacterium smegmatis) (P0C559 2-675 limits assumed): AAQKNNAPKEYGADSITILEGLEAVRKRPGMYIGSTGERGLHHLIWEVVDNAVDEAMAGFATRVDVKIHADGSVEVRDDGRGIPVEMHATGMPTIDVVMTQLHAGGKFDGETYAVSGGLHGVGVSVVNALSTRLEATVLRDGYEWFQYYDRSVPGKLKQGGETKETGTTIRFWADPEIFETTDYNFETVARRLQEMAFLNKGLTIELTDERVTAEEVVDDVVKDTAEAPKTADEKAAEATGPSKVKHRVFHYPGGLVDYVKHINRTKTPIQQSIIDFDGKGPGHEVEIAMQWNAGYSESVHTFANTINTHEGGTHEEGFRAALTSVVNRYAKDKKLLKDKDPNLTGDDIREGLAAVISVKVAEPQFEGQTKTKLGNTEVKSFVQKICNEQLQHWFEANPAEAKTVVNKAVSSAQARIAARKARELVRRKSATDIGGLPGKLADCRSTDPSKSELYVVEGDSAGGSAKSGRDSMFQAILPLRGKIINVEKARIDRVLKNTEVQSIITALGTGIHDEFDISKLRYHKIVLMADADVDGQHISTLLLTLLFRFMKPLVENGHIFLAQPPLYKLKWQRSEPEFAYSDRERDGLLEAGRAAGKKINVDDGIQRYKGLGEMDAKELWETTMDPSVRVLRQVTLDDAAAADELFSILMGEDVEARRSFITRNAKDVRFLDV
A further data set concerns Escherichia coli. Put plainly: Inhibition of Escherichia coli DNA gyrase assessed as inhibition of DNA supercoiling.
The test system of data set [6] is Mycobacterium tuberculosis. Put plainly: Inhibition of Mycobacterium tuberculosis DNA topoisomerase 1 assessed as DNA relaxation at 50 uM.
Data set [7] has as its target DNA gyrase (Staphylococcus aureus) (UniProt P0A0K8+P20831). Put plainly: Inhibition of Staphylococcus aureus DNA gyrase assessed as inhibition of DNA supercoiling. The format is protein-complex assay.

In brackets after ≈: the same amount, converted by molar mass. Activity calls are given as the source filed them. The rule behind the calls is not given here.

Chain of DNA gyrase subunit A/DNA gyrase subunit B (P9WG45 whole entry): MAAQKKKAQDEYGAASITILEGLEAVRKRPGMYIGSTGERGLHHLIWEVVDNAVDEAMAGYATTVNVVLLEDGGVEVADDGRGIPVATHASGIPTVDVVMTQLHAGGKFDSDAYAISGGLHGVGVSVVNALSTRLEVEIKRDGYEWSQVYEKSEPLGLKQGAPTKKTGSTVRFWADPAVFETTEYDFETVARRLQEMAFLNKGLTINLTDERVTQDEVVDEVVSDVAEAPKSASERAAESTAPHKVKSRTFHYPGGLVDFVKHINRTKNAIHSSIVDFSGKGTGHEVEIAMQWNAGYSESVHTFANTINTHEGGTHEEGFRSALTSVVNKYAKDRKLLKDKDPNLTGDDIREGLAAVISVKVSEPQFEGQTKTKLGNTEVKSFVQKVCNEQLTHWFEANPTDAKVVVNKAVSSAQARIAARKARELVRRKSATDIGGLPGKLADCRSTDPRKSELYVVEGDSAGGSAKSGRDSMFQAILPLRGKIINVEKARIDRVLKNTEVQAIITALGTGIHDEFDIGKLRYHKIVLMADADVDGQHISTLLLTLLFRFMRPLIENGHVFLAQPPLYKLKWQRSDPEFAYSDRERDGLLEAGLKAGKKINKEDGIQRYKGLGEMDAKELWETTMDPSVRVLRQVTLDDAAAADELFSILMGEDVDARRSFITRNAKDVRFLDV
Chain of DNA gyrase subunit A/DNA gyrase subunit B (P9WG47 whole entry): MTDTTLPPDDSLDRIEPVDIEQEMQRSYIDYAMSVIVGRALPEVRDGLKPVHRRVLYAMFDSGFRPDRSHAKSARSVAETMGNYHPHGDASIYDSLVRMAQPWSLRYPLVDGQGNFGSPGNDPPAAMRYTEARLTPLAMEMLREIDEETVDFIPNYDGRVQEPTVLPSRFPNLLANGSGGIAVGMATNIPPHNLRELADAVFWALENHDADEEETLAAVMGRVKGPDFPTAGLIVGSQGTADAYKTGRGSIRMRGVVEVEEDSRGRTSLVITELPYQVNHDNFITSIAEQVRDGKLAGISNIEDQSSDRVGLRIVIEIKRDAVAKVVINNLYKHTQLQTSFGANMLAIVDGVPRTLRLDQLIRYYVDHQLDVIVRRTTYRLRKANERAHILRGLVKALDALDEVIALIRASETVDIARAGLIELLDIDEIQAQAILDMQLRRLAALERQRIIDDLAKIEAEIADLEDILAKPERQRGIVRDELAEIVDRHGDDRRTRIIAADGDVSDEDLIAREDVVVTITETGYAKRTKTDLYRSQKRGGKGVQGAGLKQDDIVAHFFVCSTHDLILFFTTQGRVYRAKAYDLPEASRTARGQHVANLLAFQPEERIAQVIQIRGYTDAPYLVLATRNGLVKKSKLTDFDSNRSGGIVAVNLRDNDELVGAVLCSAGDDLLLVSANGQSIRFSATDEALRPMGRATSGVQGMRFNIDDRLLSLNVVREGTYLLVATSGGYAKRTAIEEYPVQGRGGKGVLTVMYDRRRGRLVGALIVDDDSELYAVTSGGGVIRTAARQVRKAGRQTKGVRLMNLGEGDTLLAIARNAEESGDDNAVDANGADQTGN
Chain of DNA gyrase (Staphylococcus aureus) (P0A0K8 2-644 limits assumed): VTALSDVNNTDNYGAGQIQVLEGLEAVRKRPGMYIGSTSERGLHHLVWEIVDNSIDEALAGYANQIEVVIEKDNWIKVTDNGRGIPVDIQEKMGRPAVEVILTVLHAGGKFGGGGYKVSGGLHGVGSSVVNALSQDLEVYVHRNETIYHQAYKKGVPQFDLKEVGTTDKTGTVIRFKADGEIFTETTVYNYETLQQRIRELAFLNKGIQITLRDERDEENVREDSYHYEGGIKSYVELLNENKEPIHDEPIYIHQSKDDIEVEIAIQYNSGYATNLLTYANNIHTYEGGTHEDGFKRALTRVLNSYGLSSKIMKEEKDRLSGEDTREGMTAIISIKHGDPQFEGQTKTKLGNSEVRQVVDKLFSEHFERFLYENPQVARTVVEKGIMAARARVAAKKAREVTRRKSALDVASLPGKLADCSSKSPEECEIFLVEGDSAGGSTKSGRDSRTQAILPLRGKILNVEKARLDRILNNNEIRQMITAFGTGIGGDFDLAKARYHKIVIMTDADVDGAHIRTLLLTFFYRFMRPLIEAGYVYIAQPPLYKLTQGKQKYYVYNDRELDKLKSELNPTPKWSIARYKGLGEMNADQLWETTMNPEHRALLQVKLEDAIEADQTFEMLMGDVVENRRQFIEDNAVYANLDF
Chain of DNA gyrase (Staphylococcus aureus) (P20831 whole entry partner): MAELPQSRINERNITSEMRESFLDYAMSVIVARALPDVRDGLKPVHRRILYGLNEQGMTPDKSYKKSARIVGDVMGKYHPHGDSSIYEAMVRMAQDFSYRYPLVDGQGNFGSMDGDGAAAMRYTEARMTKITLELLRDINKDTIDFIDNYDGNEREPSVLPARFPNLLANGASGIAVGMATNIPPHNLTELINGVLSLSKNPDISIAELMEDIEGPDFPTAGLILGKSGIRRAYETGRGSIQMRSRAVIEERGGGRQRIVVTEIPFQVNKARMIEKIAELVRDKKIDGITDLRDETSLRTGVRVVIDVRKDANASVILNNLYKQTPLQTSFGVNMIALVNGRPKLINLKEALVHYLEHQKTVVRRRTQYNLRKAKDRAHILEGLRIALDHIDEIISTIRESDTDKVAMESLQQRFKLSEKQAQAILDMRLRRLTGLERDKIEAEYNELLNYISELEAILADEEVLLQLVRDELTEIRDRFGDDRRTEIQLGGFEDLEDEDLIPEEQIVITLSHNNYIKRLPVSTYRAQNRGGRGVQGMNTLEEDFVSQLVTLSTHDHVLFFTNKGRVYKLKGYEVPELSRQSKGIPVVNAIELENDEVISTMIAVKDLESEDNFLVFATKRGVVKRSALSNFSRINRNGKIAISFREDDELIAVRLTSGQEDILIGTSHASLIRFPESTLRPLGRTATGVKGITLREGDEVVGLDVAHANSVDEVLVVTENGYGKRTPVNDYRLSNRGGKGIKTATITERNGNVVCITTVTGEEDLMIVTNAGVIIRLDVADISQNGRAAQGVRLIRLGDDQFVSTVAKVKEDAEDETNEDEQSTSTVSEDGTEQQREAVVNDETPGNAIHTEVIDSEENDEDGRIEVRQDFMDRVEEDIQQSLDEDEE

As to `NNC(=O)c1ccncc1` [ISONIAZID], in data set [1], the IC50 (as a rule, the point on the concentration scale where inhibition reaches its midpoint) was above 50 µM. The lowest concentration to inhibit growth in data set [2] (MIC) was 0.66 µM (≈ 0.0905 µg/mL).

Take `Cc1ccc(NC(=S)Nc2ccc(Nc3c4ccccc4nc4ccccc34)cc2)cc1`: the IC50 in data set [1] was 31.1 µM. The inhibition (in general, how much of the control response was suppressed) at 72 h, 50 µM in data set [3] amounted to 27.4%. For the same compound, the inhibition result (in data set [4]; in data set [5]; in the data set on Escherichia coli; in data set [6]; in data set [7]) was “inactive” each time. Besides, in data set [2], the MIC (commonly the least concentration at which growth counts as inhibited) is above 57.5 µM.

Turning to `O=[N+]([O-])c1ccc(S(=O)(=O)Nc2ccc(Nc3c4ccccc4nc4ccccc34)cc2)cc1`, in data set [1], the IC50 amounted to 22.4 µM. In data set [3], the inhibition at 72 h, 50 µM came to 34.1%. Also, the inhibition entry (in data set [4]; in data set [5]; in the data set on Escherichia coli; in data set [6]; in data set [7]) was “inactive” each time. This compound yielded a minimum inhibitory concentration (MIC) in data set [2] of 24.6 µM (≈ 11.6 µg/mL).

On to `Cc1ccc(NC(=S)Nc2ccc(Nc3c4ccccc4nc4ccc(Cl)cc34)cc2)cc1`, for which, in data set [1], the half-maximal inhibitory concentration (IC50) was determined as 33.9 µM. In data set [3], the inhibition at 72 h, 50 µM came out at 25.5%. For the same compound, the inhibition entry (in data set [4]; in data set [5]; in the data set on Escherichia coli; in data set [6]; in data set [7]) was “inactive” each time. Further, the MIC in data set [2] was above 53.3 µM.

As to `S=C(Nc1ccccc1)Nc1ccc(Nc2c3ccccc3nc3ccc(Cl)cc23)cc1`, the IC50 in data set [1] was 29.3 µM. Moreover, the inhibition at 72 h, 50 µM in data set [3] worked out at 11.7%. The inhibition result (in data set [4]; in data set [5]; in the data set with Escherichia coli; in data set [6]; in data set [7]) was “inactive” each time. The MIC in data set [2] was 27.5 µM (≈ 12.5 µg/mL).

As for `Cc1ccc(NC(=O)Nc2ccc(Nc3c4ccccc4nc4ccc(Cl)cc34)cc2)cc1`, the IC50 in data set [1] was 12.5 µM. Also, in data set [3], the inhibition at 72 h, 50 µM is 29.2%. Further, the inhibition result (in data set [4]; in data set [5]; with Escherichia coli; in data set [6]; in data set [7]) was “inactive” in each case. Besides, the MIC in data set [2] was 13.8 µM (≈ 6.25 µg/mL).

As for `Cc1ccc2nc3ccccc3c(Nc3ccc(NC(=S)Nc4ccccc4)cc3)c2c1`, the IC50 in data set [1] came to 6.3 µM. The inhibition at 72 h, 50 µM in data set [3] was determined as 10.8%. Moreover, the inhibition entry (in data set [4]; in data set [5]; in the data set on Escherichia coli; in data set [6]; in data set [7]) was “inactive” throughout. Besides, the minimal inhibitory concentration (MIC) in data set [2] was 7.2 µM (≈ 3.13 µg/mL).

With `S=C(Nc1ccccc1)Nc1ccc(Nc2c3ccccc3nc3ccccc23)cc1`, the IC50 in data set [1] was determined as 8.2 µM. In data set [3], the inhibition at 72 h, 50 µM was found to be 29.2%. Further, the inhibition entry (in data set [4]; in data set [5]; in the data set on Escherichia coli; in data set [6]; in data set [7]) was “inactive” in each case. Moreover, in data set [2], the minimal inhibitory concentration (MIC) was found to be 14.9 µM (≈ 6.25 µg/mL).

As to `Cc1ccc2nc3ccccc3c(Nc3ccc(NC(=S)Nc4ccc(Cl)cc4)cc3)c2c1`, the IC50 in data set [1] stood at 11.2 µM. In addition, the inhibition at 72 h, 50 µM in data set [3] is 26%. Moreover, the inhibition entry (in data set [4]; in data set [5]; in the data set with Escherichia coli; in data set [6]; in data set [7]) was “inactive” throughout. Also, the MIC in data set [2] worked out at 26.7 µM (≈ 12.5 µg/mL).

Consider `CO[C@@H]1[C@@H](OC(N)=O)[C@@H](O)[C@H](Oc2ccc3c(O)c(NC(=O)c4ccc(O)c(CC=C(C)C)c4)c(=O)oc3c2C)OC1(C)C` [NOVOBIOCIN], for which, in data set [2], the MIC was above 50 µM.

`CO[C@H]1/C=C/O[C@@]2(C)Oc3c(C)c(O)c4c(O)c(c(/C=N/N5CCN(C)CC5)c(O)c4c3C2=O)NC(=O)/C(C)=C\C=C\[C@H](C)[C@H](O)[C@@H](C)[C@@H](O)[C@@H](C)[C@H](OC(C)=O)[C@@H]1C` [RIFAMPIN]: the IC50 in data set [1] was above 50 µM. The compound further returned a minimum inhibitory concentration (MIC) in data set [2] of 0.23 µM (≈ 0.189 µg/mL).

Regarding `Cc1ccc2nc3ccccc3c(Nc3ccc(NS(=O)(=O)c4ccccc4)cc3)c2c1`, the IC50 in data set [1] was 5.86 µM. Also, the inhibition at 72 h, 50 µM in data set [3] was 39.6%. Also, the inhibition result (in data set [4]; in data set [5]; with Escherichia coli; in data set [6]; in data set [7]) was “inactive” in each case. The same compound displayed an MIC in data set [2] of 28.4 µM (≈ 12.5 µg/mL).

Regarding `COc1c(N2C[C@@H]3CCCN[C@@H]3C2)c(F)cc2c(=O)c(C(=O)O)cn(C3CC3)c12` [MOXIFLOXACIN], the inhibition at 72 h, 50 µM in data set [3] stood at 1.26%. Besides, inhibition of growth in data set [2] (MIC) required 1.26 µM (≈ 0.506 µg/mL).

As to `Cc1ccc2nc3ccccc3c(Nc3ccc(NC(=O)Nc4ccc([N+](=O)[O-])cc4)cc3)c2c1`, in data set [1], the IC50 turned out to be 7.4 µM. In addition, in data set [3], the inhibition at 72 h, 50 µM was determined as 33.9%. For the same compound, the inhibition entry (in data set [4]; in data set [5]; in the data set with Escherichia coli; in data set [6]; in data set [7]) was “inactive” in each case. The compound also registered a minimum inhibitory concentration (MIC) in data set [2] of 13.5 µM (≈ 6.25 µg/mL).

Consider `O=[N+]([O-])c1ccc(S(=O)(=O)Nc2ccc(Nc3c4ccccc4nc4ccc(Cl)cc34)cc2)cc1`, for which the IC50 in data set [1] worked out at 8.1 µM. The inhibition at 72 h, 50 µM in data set [3] came to 30.4%. The inhibition result (in data set [4]; in data set [5]; with Escherichia coli; in data set [6]; in data set [7]) was “inactive” each time. Also, the minimum inhibitory concentration (MIC) in data set [2] amounted to 24.8 µM (≈ 12.5 µg/mL).

For `O=S(=O)(Nc1ccc(Nc2c3ccccc3nc3ccccc23)cc1)c1ccccc1`, the IC50 in data set [1] came out at 15.1 µM. Also, the inhibition at 72 h, 50 µM in data set [3] worked out at 42.1%. Moreover, the inhibition entry (in data set [4]; in data set [5]; in the data set with Escherichia coli; in data set [6]; in data set [7]) was “inactive” in each case. For the same compound, in data set [2], the MIC amounted to 14.7 µM (≈ 6.25 µg/mL).

In the case of `Cc1ccc2nc3ccccc3c(Nc3ccc(NC(=O)Nc4ccc(Cl)cc4)cc3)c2c1`, in data set [1], the IC50 came to 11.4 µM. Further, in data set [3], the inhibition at 72 h, 50 µM came out at 25.9%. Besides, the inhibition result (in data set [4]; in data set [5]; in the data set on Escherichia coli; in data set [6]; in data set [7]) was “inactive” throughout. Moreover, inhibition of growth in data set [2] (MIC) required 27.6 µM (≈ 12.5 µg/mL).

Take `O=S(=O)(Nc1ccc(Nc2c3ccccc3nc3ccc(Cl)cc23)cc1)c1ccccc1`: the IC50 in data set [1] was 9.2 µM. Also, the inhibition at 72 h, 50 µM in data set [3] is 14.5%. For the same compound, the inhibition result (in data set [4]; in data set [5]; in the data set with Escherichia coli; in data set [6]; in data set [7]) was “inactive” throughout. In addition, 27.2 µM (≈ 12.5 µg/mL) was the least that counted as inhibitory in data set [2] (MIC).

Take `O=C(Nc1ccc(Nc2c3ccccc3nc3ccccc23)cc1)Nc1ccc([N+](=O)[O-])cc1`: the IC50 in data set [1] turned out to be 26.8 µM. Besides, the inhibition at 72 h, 50 µM in data set [3] came to 19.2%. Further, the inhibition result (in data set [4]; in data set [5]; with Escherichia coli; in data set [6]; in data set [7]) was “inactive” in each case. This compound also came in with a minimal inhibitory concentration (MIC) in data set [2] of 27.8 µM (≈ 12.5 µg/mL).

Regarding `O=[N+]([O-])c1ccc(NC(=S)Nc2ccc(Nc3c4ccccc4nc4ccccc34)cc2)cc1`, the IC50 in data set [1] is 13.1 µM. In addition, the inhibition at 72 h, 50 µM in data set [3] turned out to be 20.8%. The inhibition result (in data set [4]; in data set [5]; with Escherichia coli; in data set [6]; in data set [7]) was “inactive” each time. The same compound came in with an MIC in data set [2] of 13.4 µM (≈ 6.25 µg/mL).

With `S=C(Nc1ccc(Cl)cc1)Nc1ccc(Nc2c3ccccc3nc3ccccc23)cc1`, the IC50 in data set [1] turned out to be 8.4 µM. In addition, in data set [3], the inhibition at 72 h, 50 µM stood at 12.5%. The inhibition result (in data set [4]; in data set [5]; with Escherichia coli; in data set [6]; in data set [7]) was “inactive” each time. In data set [2], this compound had an MIC of 13.7 µM (≈ 6.25 µg/mL).

For the compound `Cc1ccc2nc3ccccc3c(Nc3ccc(NS(=O)(=O)c4ccc([N+](=O)[O-])cc4)cc3)c2c1`, the IC50 in data set [1] is 8.34 µM. Moreover, the inhibition at 72 h, 50 µM in data set [3] worked out at 27%. The inhibition result (in data set [4]; in data set [5]; in the data set on Escherichia coli; in data set [6]; in data set [7]) was “inactive” throughout. This compound returned an MIC in data set [2] of 12.9 µM (≈ 6.25 µg/mL).

On to `Cc1ccc(S(=O)(=O)Nc2ccc(Nc3c4ccccc4nc4ccccc34)cc2)cc1`, for which, in data set [1], the IC50 came out at 9.3 µM. The inhibition at 72 h, 50 µM in data set [3] worked out at 28.4%. Moreover, the inhibition result (in data set [4]; in data set [5]; in the data set with Escherichia coli; in data set [6]; in data set [7]) was “inactive” each time. Also, the minimum inhibitory concentration (MIC) in data set [2] was found to be 28.4 µM (≈ 12.5 µg/mL).
